In ChEMBL document CHEMBL2169788, “Bioisosteric transformations and permutations in the triazolopyrimidine scaffold to identify the minimum pharmacophore required for inhibitory activity against Plasmodium falciparum dihydroorotate dehydrogenase” (J Med Chem, 2012):

Assays:
[1] = Inhibition of Plasmodium berghei DHODH expressed in Escherichia coli DH5alpha using 2,6-dichoroindophenol substrate by spectrophotometric analysis
[2] = molecular target: T1, Dihydroorotate dehydrogenase (Plasmodium falciparum, UniProt Q54A96); test: Inhibition of Plasmodium falciparum DHODH expressed in Escherichia coli DH5alpha using 2,6-dichoroindophenol substrate by spectrophotometric analysis
T1 sequence (Q54A96 whole entry): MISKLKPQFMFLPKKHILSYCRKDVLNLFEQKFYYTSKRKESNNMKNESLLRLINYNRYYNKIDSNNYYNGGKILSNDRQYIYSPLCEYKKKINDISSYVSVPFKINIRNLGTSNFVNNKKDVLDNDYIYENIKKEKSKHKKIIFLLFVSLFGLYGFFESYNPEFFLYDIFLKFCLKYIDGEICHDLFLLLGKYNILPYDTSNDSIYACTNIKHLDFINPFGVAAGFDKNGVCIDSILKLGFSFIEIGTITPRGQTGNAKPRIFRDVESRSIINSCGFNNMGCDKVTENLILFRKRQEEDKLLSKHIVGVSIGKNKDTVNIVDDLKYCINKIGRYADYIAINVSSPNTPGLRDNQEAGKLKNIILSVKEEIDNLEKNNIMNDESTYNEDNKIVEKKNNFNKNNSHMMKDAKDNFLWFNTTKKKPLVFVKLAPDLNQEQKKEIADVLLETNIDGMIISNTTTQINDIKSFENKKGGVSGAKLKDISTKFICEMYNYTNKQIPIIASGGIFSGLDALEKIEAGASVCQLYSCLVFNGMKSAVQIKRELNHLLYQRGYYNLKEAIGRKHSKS
Summary of the method: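 Recombinant purified enzyme; colorimetric steady-state assay following DCIP (120 micromolar) reduction at 600 nm, coupled to CoQ_D reoxidation. Started with enzyme (5–10 nM final), 20 °C. IC50 fitted across inhibitor concentrations, triplicate points each.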

Plasmodium falciparum = test: Antiplasmodial activity against Plasmodium falciparum 3D7 infected in human erythrocytes assessed as inhibition of [3H]hypoxanthine incorporation after 48 hrs; assay type: functional, organism-based
Summary of the method: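 Clone 3D7 grown in RPMI-1640 with 20% human type A+ plasma and 2% (w/v) red blood cells. Proliferation measured by standard [3H]-hypoxanthine uptake in infected erythrocytes.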

[3] = molecular target: Dihydroorotate dehydrogenase (quinone), mitochondrial (Homo sapiens, UniProt Q02127); test: Inhibition of human DHODH expressed in Escherichia coli BL21(DE3) using 2,6-dichoroindophenol substrate by spectrophotometric analysis
Dihydroorotate dehydrogenase (quinone), mitochondrial, sequence (Q02127 whole entry): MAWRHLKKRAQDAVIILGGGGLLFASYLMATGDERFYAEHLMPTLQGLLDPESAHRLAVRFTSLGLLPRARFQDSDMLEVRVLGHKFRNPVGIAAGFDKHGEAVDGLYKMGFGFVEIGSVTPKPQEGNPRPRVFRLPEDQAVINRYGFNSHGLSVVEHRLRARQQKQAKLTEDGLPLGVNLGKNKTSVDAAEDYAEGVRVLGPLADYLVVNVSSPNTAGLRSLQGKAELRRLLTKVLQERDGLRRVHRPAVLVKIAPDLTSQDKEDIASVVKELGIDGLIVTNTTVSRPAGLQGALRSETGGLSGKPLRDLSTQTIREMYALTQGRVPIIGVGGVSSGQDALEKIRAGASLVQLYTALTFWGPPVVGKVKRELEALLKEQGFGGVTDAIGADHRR

[4] = Drug metabolism in mouse liver microsomes by LC/MS analysis; assay type: ADME, Microsome
Summary of the method: (§1)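 Compound at 1 μM incubated at 37°C with pooled human or mouse liver microsomes (0.4 mg/mL protein). Reaction started with NADPH-regenerating system (1 mg/mL NADP, 1 mg/mL glucose-6-phosphate, 1 U/mL G6PDH, 0.67 mg/mL MgCl2) and quenched at time points with ice-cold acetonitrile. Parent loss tracked by LC/MS against a microsomal-matrix calibration curve. First-order depletion rate constant came from an exponential decay fit.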

Liver [5] = test: Intrinsic clearance in mouse liver microsomes assessed per mg of protein at 1 uM by LC/MS analysis; assay type: ADME, Microsome; summary of the method: as §1
Liver microsomes [6] = test: Half life in human liver microsomes at 1 uM by LC/MS analysis; assay type: ADME, Microsome; summary of the method: as §1
Liver microsomes [7] = test: Intrinsic clearance in human liver microsomes assessed per mg of protein at 1 uM by LC/MS analysis; assay type: ADME, Microsome; summary of the method: as §1
[8] = Cmax in Swiss mouse at 10 mg/kg, po; assay type: ADME, organism-based; parameters: dose 10 mg/kg, route oral; conditions: in vivo
Summary of the method: (§2)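 Single 10 mg/kg oral gavage dose (0.1 mL) given as a suspension in 0.5% w/v Na carboxymethylcellulose, 0.5% v/v benzyl alcohol, 0.4% v/v Tween 80. Food and water ad libitum. One cardiac-puncture blood sample per mouse at 1, 2, 4, 7.5, 16 and 24 h. Heparinised plasma stored at –20°C, acetonitrile-precipitated and quantified by LC-MS against a plasma calibration curve; quantitation limit 0.003 μM.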

Plasmodium berghei = test: Antimalarial activity against erythrocytic stage of Plasmodium berghei NK65 infected in BALB/c mouse assessed as reduction in parasitemia at 50 mg/kg, po administered QD for 4 days starting 1 day post-infection measured 24 hrs post-last dose relative to vehicle-treated control; assay type: functional; parameters: scale not given: the % may be the effect or the level left
Summary of the method: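 Female BALB/c mice, 8–10 weeks old, infected IP with 2×10^7 infected erythrocytes (200 μL) 24 h before first dose; minimum 0.1% parasitemia confirmed before treatment. Oral dosing 1× daily for 4 consecutive days, vehicle or chloroquine (10 mg/kg oral, same schedule) as controls. Parasitemia from Wright-Giemsa-stained thin blood smears, tail-vein bleeds daily.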

Mus musculus = test: Toxicity in Swiss mouse assessed as adverse effects at 10 mg/kg, po; assay type: organism-based; parameters: dose 10 mg/kg, route oral; conditions: in vivo
Summary of the method: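 Mice watched for adverse reactions after one oral 10 mg/kg dose, given as a suspension in aqueous carboxymethylcellulose/benzyl alcohol/Tween 80 vehicle.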

Liver [9] = test: Half life in mouse liver microsomes at 1 uM by LC/MS analysis; assay type: ADME, Microsome; summary of the method: as §1
[10] = Plasma concentration in Swiss mouse at 10 mg/kg, po up to 4 hrs; assay type: ADME, organism-based; parameters: dose 10 mg/kg, route oral; summary of the method: as §2
[11] = Plasma concentration in Swiss mouse at 10 mg/kg, po at 16 hrs; assay type: ADME, organism-based; parameters: dose 10 mg/kg, route oral; summary of the method: as §2
Liver microsomes [12] = test: Drug metabolism in human liver microsomes by LC/MS analysis; assay type: ADME, Microsome; summary of the method: as §1

| Compound | IC50 [1] [µM] | IC50 [2] [µM] | EC50 (Plasmodium falciparum) [µM] | IC50 [3] [µM] | further results |
| --- | --- | --- | --- | --- | --- |
| Cc1cc(Nc2ccc3ccccc3c2)c2nncn2n1 | > 50 | > 50 | > 5 | – | – |
| Cc1cc(NC(=O)c2ccc(C(F)(F)F)cc2)n2ncnc2n1 | > 100 | > 100 | > 50 | > 100 | – |
| Cc1cc(Nc2ccc(C(F)(F)F)cc2)n2ccnc2n1 | 0.17 | 0.077 | 0.32 | > 100 | Drug metabolism [4]: Not Active; CLint (Liver [5]): 34 µL/min/mg; t1/2 (Liver microsomes [6]): 6.13 h; CLint (Liver microsomes [7]): 4.7 µL/min/mg; Cmax [8]: 3.9 µM; Activity (Plasmodium berghei): 56%; Activity (Mus musculus): Non-toxic; t1/2 (Liver [9]): 0.863 h; concentration at 4 h [10]: > 1 µM; concentration at 16 h [11]: < 0.003 µM; Drug metabolism (Liver microsomes [12]): Not Active |
| Cc1nc(Nc2ccc3cc4ccccc4cc3c2)c2nc[nH]c2n1 | > 10 | 4.8 | 3.2 | – | – |
| Cc1cc(Nc2ccc3ccccc3c2)n2ccnc2n1 | 2.8 | 0.15 | 0.19 | > 100 | – |
| Cc1cc(NC(=O)c2ccccc2)n2ncnc2n1 | > 100 | > 100 | > 100 | > 100 | – |
| Cc1cc(Nc2ccc3ccccc3c2)n2ncnc2c1 | 6.3 | 4.8 | 5.2 | – | – |
| Cc1nc(Nc2n[nH]cc2C#N)c2nc[nH]c2n1 | – | > 100 | > 25 | – | – |
| Cc1nc(Nc2ccc3ccccc3c2)c2nc[nH]c2n1 | 11 | 0.44 | 2.2 | > 100 | – |
| Cc1nc(Nc2ccc3ccccc3c2)c2cn[nH]c2n1 | – | > 100 | > 12.5 | – | – |
| Cc1nc(Nc2ccc3ncccc3c2)c2nc[nH]c2n1 | – | > 25 | 3.2 | – | – |
| Cc1cc(Nc2ccc3ccccc3c2)n2nccc2n1 | 3.3 | 0.4 | 0.91 | > 100 | – |
| Cc1nc(Nc2cnc3ccccc3c2)c2nc[nH]c2n1 | – | 27 | > 10 | – | – |
